Measured values from ChEMBL document CHEMBL1156469 (2007).
Active and inactive are the calls of the source. The rule behind the calls is not given here.

Columns and labels:
Osteoblast [1] = assay: Effect on ornithine decarboxylase gene expression in rat primary osteoblast cells assessed as expression ratio of treated to untreated control by microarray analysis; format: functional
Method in brief: (§1)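 Resveratrol-treated and vehicle-treated primary osteoblasts were profiled on a mouse osteogenesis-focused cDNA array (GEArray Q series) built to track gene expression during osteogenic differentiation. Each gene's signal in treated cells was expressed as a ratio to untreated control.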

[2] = target: Forkhead box protein O3 (Homo sapiens) (UniProt O43524); assay: Reversal of induction of FOXO3a activity in human MDA-MB-231 cells transfected with FOXO3a-specific small interfering RNA; format: cell-based
[3] = target: Proto-oncogene tyrosine-protein kinase Src (Mus musculus) (UniProt P05480); assay: Increase in Src kinase phosphorylation in mouse MC3T3-E1 cells at 1 uM; format: cell-based
Method in brief: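 MC3T3-E1 cells, with or without DN-Src vector (3 μg) or PP2 (10 μm), treated ± 1 μm; Src phosphorylation by Western blot; three independent experiments.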

[4] = Reversal of increase in pBMP2 expression in mouse MC3T3-E1 cells expressing small interfering RNA for FOXA1 protein at 1 uM by luciferase method; format: functional, cell-based
MDA-MB-231 [5] = assay: Reduction in anchorage-independent colony formation of human MDA-MB-231 cells at 1 uM by soft agar colony forming assay; format: functional, cell-based
Method in brief: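 Seeded in 0.35% noble agar in DMEM/10% FBS over a 0.7% agar bed. Colonies of at least 50 μm counted after 3 weeks under a dissecting microscope, six replicates per treatment. Three separate experiments.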

[6] = Reversal of increase in pBMP2 expression in mouse MC3T3-E1 cells at 1 uM by luciferase method in presence of PP2; format: functional, cell-based
Method in brief: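 BMP-2 promoter activity measured by dual-luciferase assay and expressed relative to the untreated vector control.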

MDA-MB-231 [7] = assay: Antitumor activity against human MDA-MB-231 cells xenografted in SCID mouse orthotropic model assessed as inhibition of 17beta estradiol-induced tumor formation at 10 mg/kg for 2 days; format: functional; set-up: scale not given: the % may be the effect or the level left
Method in brief: (§2)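 Tumor cells were inoculated orthotopically into the mammary fat pad of 6-week-old female SCID mice. […] Tumor volume was calculated as LW2/2. Tumor formation was scored as mice with tumors per total (20 per group), and tumor weight as mean ± S.D. Groups were compared by one-way ANOVA with LSD post-hoc comparisons.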

MDA-MB-231 [8] = assay: Antitumor activity against human MDA-MB-231 cells xenografted in SCID mouse orthotropic model assessed as inhibition of 17beta estradiol-induced tumor weight at 10 mg/kg for 2 days; format: functional; set-up: scale not given: the % may be the effect or the level left; method in brief: as §2
Osteoblast [9] = assay: Effect on fibroblast growth factor receptor 3 gene expression in rat primary osteoblast cells assessed as expression ratio of treated to untreated control by microarray analysis; format: functional
Osteoblast [10] = assay: Effect on integrin alpha 2 gene expression in rat primary osteoblast cells assessed as expression ratio of treated to untreated control by microarray analysis; format: functional; method in brief: as §1
Osteoblast [11] = assay: Effect on bone morphogenetic protein 3 gene expression in rat primary osteoblast cells assessed as expression ratio of treated to untreated control by microarray analysis; format: functional
Osteoblast [12] = assay: Effect on secreted acidic cysteine rich glycoprotein gene expression in rat primary osteoblast cells assessed as expression ratio of treated to untreated control by microarray analysis; format: functional; method in brief: as §1
Osteoblast [13] = assay: Effect on procollagen 1 alpha 2 gene expression in rat primary osteoblast cells assessed as expression ratio of treated to untreated control by microarray analysis; format: functional; method in brief: as §1
[14] = Effect on colony stimulating factor 2 gene expression in rat primary osteoblast cells assessed as expression ratio of treated to untreated control by microarray analysis; format: functional

Proto-oncogene tyrosine-protein kinase Src (Mus musculus), sequence (P05480 2-535 limits assumed): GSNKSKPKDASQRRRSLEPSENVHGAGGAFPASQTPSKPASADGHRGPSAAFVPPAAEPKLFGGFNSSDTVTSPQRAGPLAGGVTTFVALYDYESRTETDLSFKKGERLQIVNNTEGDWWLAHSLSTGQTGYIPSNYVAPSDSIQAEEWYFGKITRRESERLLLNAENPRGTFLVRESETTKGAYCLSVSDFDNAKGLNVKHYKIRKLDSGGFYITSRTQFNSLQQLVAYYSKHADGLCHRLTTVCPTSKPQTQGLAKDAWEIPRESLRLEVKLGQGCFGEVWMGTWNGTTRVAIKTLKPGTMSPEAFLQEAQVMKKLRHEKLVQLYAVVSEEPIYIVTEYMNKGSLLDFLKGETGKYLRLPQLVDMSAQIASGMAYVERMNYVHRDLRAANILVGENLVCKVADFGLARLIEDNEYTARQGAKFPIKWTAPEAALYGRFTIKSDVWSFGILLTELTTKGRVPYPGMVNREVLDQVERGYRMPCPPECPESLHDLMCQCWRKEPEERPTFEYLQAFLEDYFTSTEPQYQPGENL
Forkhead box protein O3 (Homo sapiens), sequence (O43524 whole entry): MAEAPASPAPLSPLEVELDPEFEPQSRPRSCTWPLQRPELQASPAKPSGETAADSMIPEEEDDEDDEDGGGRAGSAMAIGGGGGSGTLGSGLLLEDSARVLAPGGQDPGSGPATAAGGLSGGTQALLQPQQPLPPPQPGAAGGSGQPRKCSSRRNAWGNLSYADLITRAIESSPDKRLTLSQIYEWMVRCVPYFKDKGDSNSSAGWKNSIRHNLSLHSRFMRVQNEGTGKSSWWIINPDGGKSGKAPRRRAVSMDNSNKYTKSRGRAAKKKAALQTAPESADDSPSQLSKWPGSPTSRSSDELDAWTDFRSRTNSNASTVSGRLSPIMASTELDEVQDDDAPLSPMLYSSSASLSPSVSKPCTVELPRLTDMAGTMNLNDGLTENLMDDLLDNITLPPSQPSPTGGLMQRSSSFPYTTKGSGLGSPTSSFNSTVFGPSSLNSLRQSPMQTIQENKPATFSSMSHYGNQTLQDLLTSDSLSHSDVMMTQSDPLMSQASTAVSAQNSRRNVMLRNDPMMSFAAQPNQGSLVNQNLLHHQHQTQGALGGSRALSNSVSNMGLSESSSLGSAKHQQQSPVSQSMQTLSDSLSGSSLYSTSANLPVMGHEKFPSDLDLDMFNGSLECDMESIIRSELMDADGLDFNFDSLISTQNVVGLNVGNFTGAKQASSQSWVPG

For `Oc1ccc(/C=C/c2cc(O)cc(O)c2)cc1` [RESVERATROL], the Ratio (Osteoblast [1]) was 2.79, the Activity [2] was “Active” and the Activity [3] was “Active”. For the same molecule, the Activity [4] was “Active”, the Activity (MDA-MB-231 [5]) was “Active” and the Activity [6] was “Active”. The Activity (MDA-MB-231 [7]) was 85%, the Activity (MDA-MB-231 [8]) was 43.6% and the Ratio (Osteoblast [9]) was 0.9. It also gave a Ratio (Osteoblast [10]) of 2.24, a Ratio (Osteoblast [11]) of 0.27 and a Ratio (Osteoblast [12]) of 1.6. The Ratio (Osteoblast [13]) was 8.24 and the Ratio [14] was 0.35.
